Assay [1] addresses T1, Rap1 (Homo sapiens, UniProt P62834, G12V).
T1 sequence (P62834 1-184 G12V): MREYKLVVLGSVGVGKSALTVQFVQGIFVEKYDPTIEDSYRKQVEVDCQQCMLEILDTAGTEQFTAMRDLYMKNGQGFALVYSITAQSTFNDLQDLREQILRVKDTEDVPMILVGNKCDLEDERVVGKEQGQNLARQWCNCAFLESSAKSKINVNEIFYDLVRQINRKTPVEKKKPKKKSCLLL
The assay can be described thus: Pull-down of HA-Rap1V12 from HEK293 cell lysates by GST-KRIT1 F123 variants. The assay is classed as binding. In short, it runs like this: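 HEK293 cells were transfected (Lipofectamine Plus) with HA-Rap1A(G12V) cDNA, then lysed after 24 h in cold 50 mM Tris-HCl pH 7.4, 150 mM NaCl, 0.5% NP-40, 5 mM MgCl2 plus protease inhibitors. Bead-immobilized GST-KRIT1 FERM variants (WT or L717,721A; 10 µg) were incubated with 350 µg clarified lysate overnight at 4°C. Beads were washed, run on 4–20% SDS-PAGE and immunoblotted with monoclonal anti-HA (1:4,000).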

Assay [2] has as its target HEG1-C19 peptide (Homo sapiens, UniProt Q9ULI3). The assay can be described thus: Affinity chromatography of KRIT1 FERM variants on HEG1-C19 peptide matrix. The conditions noted are these: GFP-KRIT1 FERM from HEK293 cell lysates. The class given is binding. In short, it runs like this:
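Pull-down: human HEG1 C19 cytoplasmic tail model protein (His6, N-terminal in vivo biotinylation tag, E. coli-expressed) immobilized on beads; 10 µg added to 350 µg clarified lysate of HEK293 transfected 24 h with GFP-KRIT1 FERM WT or L717,721A; lysis in 50 mM Tris-HCl pH 7.4, 150 mM NaCl, 0.5% NP-40, 5 mM MgCl2 plus protease inhibitors; 4°C overnight; washed, 4–20% SDS-PAGE, anti-GFP immunoblot; three experiments.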

B1: GST-KRIT1 F123(R452E) (protein)
chain: EKVRIYRMDGSYRSVELKHGNNTTVQQIMEGMELSQETQQYFTIWICSENLSLQLKPYHKPLQHVRDWPEILAELTNLDPQRETPQLFLRRDVRLPLEVEKQIEDPLAILILFDEARYNLLKGFYTAPDAKLITLASLLLQIVYGNYESKKHKQGFLNEENLKSIVPVTKLKSKAPHWTNRILHEYKNLSTSEGVSKEMHHLQRMFLQNCWEIPTYGAAFFTGQIFTKASPSNHKVIPVYVGVNIKGLHLLNMETKALLISLKYGCFMWQLGDTDTCFQIHSMENKMSFIVHTKQAGLVVKLLMKLNGQLMPTER
modifications: left off: GST, end not stated, kept
Turning to B1, the “interaction with Rap1” value in assay [1] is “does not bind to Rap1”.

B2: KRIT1(L717,721A): human KRIT1 Leu717/Leu721 to Ala mutant, used as FERM domain or full-length protein (protein)
chain: EKVRIYRMDGSYRSVELKHGNNTTVQQIMEGMRLSQETQQYFTIWICSENLSLQLKPYHKPLQHVRDWPEILAELTNLDPQRETPQLFLRRDVRLPLEVEKQIEDPLAILILFDEARYNLLKGFYTAPDAKLITLASLLLQIVYGNYESKKHKQGFLNEENLKSIVPVTKLKSKAPHWTNRILHEYKNLSTSEGVSKEMHHLQRMFLQNCWEIPTYGAAFFTGQIFTKASPSNHKVIPVYVGVNIKGLHLLNMETKALLISLKYGCFMWQLGDTDTCFQIHSMENKMSFIVHTKQAGAVVKALMKLNGQLMPTER
modifications: left off: GST, end not stated, kept
With B2, the “binding to the HEG1-C19 peptide” value in assay [2] was “markedly reduced binding”.

The record behind these values is article PMC3461514 (The Journal of Cell Biology, 2012).
